# From PMC7591420 (Targeted Oncology, 2020)
# Read-outs that look alike come from different tables or passages of the source.
# Columns and labels:
# [1] = tested on: patients with advanced solid tumors; assay type: in vivo, human; conditions: all cohorts
# Summary of the method: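 Open-label, non-randomized multicenter escalation plus expansion, 28-day cycles. PI3K inhibitor 0.2–0.8 mg/kg IV over 1 h on days 1, 8, 15 or 1, 8, 15, 22 (max 65 mg); MEK inhibitor 30–50 mg BID orally, continuous from day 4 or 4 days on/3 off from day 6. DLTs assessed in cycle 1; adverse events graded by NCI CTCAE v4.0.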
# [2] = Plasma pharmacokinetics of copanlisib; assay type: in vivo, human; conditions: for Cmax / AUC(0-t): human, plasma, intravenous, cycle 1 day 1, copanlisib alone, geometric mean (% CV); for AUC(0-t): AUC(0–25)
# [3] = tested on: patients with solid tumors; conditions: intravenous monotherapy; cited from earlier work
# [4] = copanlisib 0.4 mg/kg as monotherapy; cited from earlier work
# patients = conditions: cited from earlier work
# [5] = Plasma pharmacokinetics of refametinib; assay type: in vivo, human; conditions: for AUC(0-t) / Cmax: human, plasma, oral, cycle 1 day 14, refametinib alone, geometric mean (% CV); for AUC(0-t): AUC(0–8)
# [6] = tested on: patients with advanced cancer; conditions: cited from earlier work
# [7] = 0.4 mg/kg, cohort 2C: copanlisib 0.4 mg/kg weekly, refametinib 30 mg BID
# [8] = 0.4 mg/kg, expansion cohort: copanlisib 0.4 mg/kg weekly, refametinib 30 mg BID
# [9] = 30 mg, cohort 2C: copanlisib 0.4 mg/kg weekly, refametinib 30 mg BID
# [10] = 30 mg, expansion cohort: copanlisib 0.4 mg/kg weekly, refametinib 30 mg BID
structure (smiles),measurement,setting,value
COc1c(OCCCN2CCOCC2)ccc2c1N=C(NC(=O)c1cnc(N)nc1)N1CCN=C21 [copanlisib],Patients with dose modifications attributed to copanlisib-related TEAEs,[1]; N = 64,39.1%
same,Patients with TEAEs considered related to copanlisib,"[1]; N = 64, given with refametinib",93.8%
same,Cmax,"[2]; 0.2 mg/kg, cohort 1: copanlisib 0.2 mg/kg 3 weeks on/1 week off, refametinib 30 mg BID",126 ng/mL
same,AUC(0-t),[2]; [7],725 ng·h/mL
same,AUC(0-t),[2]; [8],890 ng·h/mL
same,Cmax,[2]; [7],241 ng/mL
same,Cmax,[2]; [8],312 ng/mL
same,Cmax,[2]; cohort 2,189 ng/mL
same,"median time of Cmax, range over cohorts","[2]; single infusion 0.2–0.8 mg/kg, cycle 1, day 1",0.50 to 1.03 h
same,"copanlisib Cmax and AUC(0–25), day 1 (alone) versus day 15 (with refametinib)",[2]; within each cohort,comparable between day 1 and day 15
same,"maximum tolerated dose (MTD), single agent",[3],0.8 mg/kg
same,activity of 0.4 mg/kg versus 0.8 mg/kg,[4],less active than 0.8 mg/kg
CC(=O)Nc1cccc(-n2c(=O)n(C3CC3)c(=O)c3c(Nc4ccc(I)cc4F)n(C)c(=O)c(C)c32)c1 [trametinib],incidence of ophthalmologic toxicities,patients; all-cause,19%
O=C(NOCCO)c1cc(CN2OCCCC2=O)c(F)c(F)c1Nc1ccc(I)cc1F [RO4987655],incidence of ophthalmologic toxicities,patients,27%
COc1cc(F)c(F)c(Nc2ccc(I)cc2F)c1NS(=O)(=O)C1(C[C@H](O)CO)CC1 [refametinib],Patients with dose modifications attributed to refametinib-related TEAEs,[1]; N = 64,53.1%
same,Patients with TEAEs considered related to refametinib,"[1]; N = 64, given with copanlisib",95.3%
same,AUC(0-t),"[5]; 30 mg, cohort 1: copanlisib 0.2 mg/kg 3 weeks on/1 week off, refametinib 30 mg BID",2510 ng·h/mL
same,AUC(0-t),"[5]; 30 mg, cohort 2B: copanlisib 0.6 mg/kg 3 weeks on/1 week off, refametinib 30 mg BID",3750 ng·h/mL
same,AUC(0-t),[5]; [9],4770 ng·h/mL
same,AUC(0-t),"[5]; 30 mg, cohort 3A: copanlisib 0.8 mg/kg 3 weeks on/1 week off, refametinib 30 mg BID",4530 ng·h/mL
same,AUC(0-t),[5]; [10],5310 ng·h/mL
same,Cmax,[5]; [9],873 ng/mL
same,Cmax,[5]; [10],845 ng/mL
same,AUC(0-t),[5]; cohort 2,5110 ng·h/mL
same,Cmax,[5]; cohort 2,943 ng/mL
same,"median time of Cmax, range over cohorts",[5]; multiple doses of refametinib 30 mg or 50 mg BID,1.50 to 4.00 h
same,"MTD, single agent","[6]; oral, twice daily (BID), monotherapy",50 mg
same,partial response rate,[6]; refametinib monotherapy,2%
same,stable disease,[6]; refametinib monotherapy,16%
